Data published in PMC3954597 (Biochemistry, 2014).
Residue numbers refer to the chain shown, from its start. Several values for one entry are separate records, joined by “and”; a condition that tells them apart may be missing. Identical values can stand only once. Like-named read-outs stand apart in the source and are kept apart here.

How the values were obtained:
R47E PTP1B = biological target: T1, R47E PTP1B (Homo sapiens, UniProt P18031, R47E); test: PTP assay, R47E PTP1B; format: biochemical
T1 sequence (P18031 1-321 R47E): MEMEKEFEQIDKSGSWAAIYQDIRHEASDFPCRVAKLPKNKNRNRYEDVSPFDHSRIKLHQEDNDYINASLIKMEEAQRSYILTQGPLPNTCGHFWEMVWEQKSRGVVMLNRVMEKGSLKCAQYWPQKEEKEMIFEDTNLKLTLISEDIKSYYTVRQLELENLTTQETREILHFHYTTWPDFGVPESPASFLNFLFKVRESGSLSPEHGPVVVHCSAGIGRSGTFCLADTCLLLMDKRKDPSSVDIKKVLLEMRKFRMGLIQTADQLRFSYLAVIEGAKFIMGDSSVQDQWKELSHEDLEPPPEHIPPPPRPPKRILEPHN
Method in brief: (§1)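 E. coli-expressed catalytic domains were used: wild-type, R24M or R47E PTP1B (aa 1–321), and SHP-1 (aa 205–595). Reactions started with PTP (0.5–20000 nM final) and dephosphorylation was monitored continuously at 282 nm. kcat, KM and kcat/KM came from initial-rate fits (Michaelis–Menten, or V = kcat[E][S]/KM when KM >> [S]) or from fits of progress curves.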

R24M PTP1B = biological target: T2, R24M PTP1B (Homo sapiens, UniProt P18031, R24M); test: PTP assay, R24M PTP1B; format: biochemical
T2 sequence (P18031 1-321 R24M): T1 sequence (P18031 1-321 R47E) with R24M, E47R
Method in brief: as §1

SHP-1 [1] = biological target: T3, SHP-1 (Homo sapiens, UniProt P29350); conditions: catalytic domain; cited from earlier work
T3 sequence (P29350 205-595): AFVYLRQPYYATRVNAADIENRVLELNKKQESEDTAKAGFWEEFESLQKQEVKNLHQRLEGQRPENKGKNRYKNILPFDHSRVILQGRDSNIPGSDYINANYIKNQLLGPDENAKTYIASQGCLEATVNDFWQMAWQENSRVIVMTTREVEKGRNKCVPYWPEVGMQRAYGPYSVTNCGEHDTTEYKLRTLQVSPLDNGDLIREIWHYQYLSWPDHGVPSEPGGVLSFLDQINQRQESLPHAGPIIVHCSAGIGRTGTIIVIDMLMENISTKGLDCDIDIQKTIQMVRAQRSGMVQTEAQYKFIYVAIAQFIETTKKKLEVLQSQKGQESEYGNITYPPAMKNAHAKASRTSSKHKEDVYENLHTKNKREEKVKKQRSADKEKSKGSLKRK

SHP-2 = biological target: T4, SHP-2 (Homo sapiens, UniProt Q06124); conditions: catalytic domain; cited from earlier work
T4 sequence (Q06124 199-593): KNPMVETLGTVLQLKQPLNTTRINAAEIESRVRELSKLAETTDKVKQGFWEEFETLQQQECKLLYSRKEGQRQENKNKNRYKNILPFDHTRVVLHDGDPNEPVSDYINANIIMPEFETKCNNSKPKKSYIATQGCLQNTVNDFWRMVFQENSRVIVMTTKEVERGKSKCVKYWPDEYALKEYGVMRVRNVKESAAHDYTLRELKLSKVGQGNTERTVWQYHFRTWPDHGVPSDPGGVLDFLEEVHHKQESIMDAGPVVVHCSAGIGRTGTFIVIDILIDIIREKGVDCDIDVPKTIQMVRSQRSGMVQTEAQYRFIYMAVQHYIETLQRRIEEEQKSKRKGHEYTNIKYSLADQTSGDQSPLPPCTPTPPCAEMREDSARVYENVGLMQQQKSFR

SHP-1 [2] = biological target: T3, SHP-1; test: PTP assay, SHP-1; format: biochemical; conditions: catalytic domain; 100 mM HEPES pH 7.4; monitored at 282 nm
Method in brief: as §1

Row | Substance | Km (R47E PTP1B; R47E PTP1B aa 1–321, pH 7.4) | kcat (R47E PTP1B; R47E PTP1B aa 1–321, pH 7.4) | kcat/KM x 10^7 (R47E PTP1B; R47E PTP1B aa 1–321, pH 7.4) | WT/R47E (R47E PTP1B; ratio of kcat/KM, WT over R47E PTP1B (fold decrease by the mutation)) | Km (R24M PTP1B; R24M PTP1B aa 1–321, pH 7.4) | kcat (R24M PTP1B; R24M PTP1B aa 1–321, pH 7.4) | kcat/KM x 10^7 (R24M PTP1B; R24M PTP1B aa 1–321, pH 7.4) | WT/R24M (R24M PTP1B; ratio of kcat/KM, WT over R24M PTP1B (fold reduction by the mutation)) | Km (SHP-1 [1]) | kcat (SHP-1 [1]) | kcat/KM x10^6 (SHP-1 [1]) | Km (SHP-2) | kcat (SHP-2) | kcat/KM x10^6 (SHP-2) | kcat/KM x10^6 (SHP-1 [2])
1 | Ac-SASASpYSASA-NH2 | 12 ± 1 µM | 35 ± 1 s⁻¹ | 0.29 x 10^7 M^−1 s^−1 | 0.79 | 14 ± 0.6 µM | 42 ± 2 s⁻¹ | 0.30 x 10^7 M^−1 s^−1 | 0.77 | 1990 µM and 2000 µM | 26 ± 4 s^−1 and 26 ± 4 ^c s^−1 | 0.013 x10^6 M^−1 s^−1 | 2300 ± 400 µM | 42 ± 5 s^−1 and 42 ± 5 ^c s^−1 | 0.018 x10^6 M^−1 s^−1 and 0.018 ^c x10^6 M^−1 s^−1 | 
2 | Ac-YRKRFpYRYKF-NH2 |  |  |  |  |  |  |  |  |  |  |  |  |  |  | 0.00023 x10^6 M^−1 s^−1
